Molecules are shown by their SMILES. Out of some 330,000 compounds screened, about 1,100 (0.33%) were called active.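 How the source made its calls: active means mean inhibition over replicate wells above about 20% (limit read from the data); inactive means the rest.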 Shown is part of a subset that was picked to be rich in actives.

Sequence of Ubiquitin carboxyl-terminal hydrolase isozyme L5 (Homo sapiens) (Q9Y5K5 whole entry, looked up): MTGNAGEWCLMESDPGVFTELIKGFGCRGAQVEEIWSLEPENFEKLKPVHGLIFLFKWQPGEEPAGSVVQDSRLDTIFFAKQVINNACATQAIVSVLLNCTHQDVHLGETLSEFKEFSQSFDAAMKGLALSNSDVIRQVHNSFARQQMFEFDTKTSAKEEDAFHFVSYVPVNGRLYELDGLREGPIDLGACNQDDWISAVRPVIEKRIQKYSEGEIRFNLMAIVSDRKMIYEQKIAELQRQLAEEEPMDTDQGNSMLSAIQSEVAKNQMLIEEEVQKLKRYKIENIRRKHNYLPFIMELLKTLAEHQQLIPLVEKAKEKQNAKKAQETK

The experiment concerns the target Ubiquitin carboxyl-terminal hydrolase isozyme L5 (Homo sapiens) (UniProt Q9Y5K5). The experiment can be described thus: proteasome-bound UCH37 DUB activity blockers – biochemical, Ub-AMC cleavage, fluorescence, primary screen (AID 588478).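 Further: 0% = compound-free wells with enzyme and 100% = wells lacking proteasome.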 The following applies: purified proteasome/UCH37, Ub-AMC cleavage fluorescence; active compounds read high; concentration not given here. In a few lines: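 System: Proteasome-associated human UCH37 deubiquitinase; Input: 0.15 nM proteasome in added enzyme buffer; Also added: Ub-AMC substrate from 1 µM stock; Incubation: 30 min compound-proteasome preincubation then 25 min substrate reaction, room temperature; Detection: fluorescence, ex 355 nm, em 460 nm; Read-out: % inhibition of Ub-AMC cleavage fluorescence; Benchmarks: no-proteasome and no-compound wells.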
In the case of `O=C(CCCCO)CCCCCCCCC1NC(CO)C(O)C1O[C@@H]1OC(CO)C(O)C(O)C1O` (stereo partly drawn), the inhibition was 1.76% (inactive). As for `CCOC(=O)c1cc(C(C)=NOC(=O)c2ccc(C(C)(C)C)cc2)on1`, the inhibition was 4.76% (inactive).

For `Cc1onc(C(=O)NN)c1C(=O)N1CCN(C(c2ccccc2)c2ccccc2)CC1`, the inhibition is 1.47% (inactive). The same measure for `CCOc1ccc(C=NNC(=O)c2nnn(-c3nonc3N)c2COc2ccc(F)cc2)cc1`: -139% (inactive).

Regarding `O=S1(=O)CCC(=NNc2ccc(C(F)(F)F)cn2)c2cc(F)ccc21`, the inhibition is 0.609% (inactive).

For `CCC(=NNC(=O)Cc1ccc(Br)cc1)c1cccs1`, the inhibition is 0.706% (inactive).

`Cc1nn(-c2ccccc2)c(C)c1C=NNC(=O)c1cccs1`: the inhibition is 2.82% (inactive).

Consider `O=c1[nH]c(CSc2ccccc2)nc2c1oc1ccccc12`, for which the inhibition is 3.26% (inactive). Regarding `CC(=NNc1ccccc1)c1c(O)cc(C)oc1=O`, the inhibition is 2.24% (inactive). Turning to `CCOc1ccc(C=NNC(=O)CN2CCCCC2)cc1OCC`, the inhibition was 4.23% (inactive). Turning to `O=C(c1ccccc1)N1CCC(CC2CC(c3ccc(Cl)cc3)=NO2)(C(=O)NCC2CCCCC2)CC1` (stereo not drawn), the inhibition was 22.5% (active). On to `Cc1cc(N2C(=O)C(=O)/C(=C(/O)c3ccc(Cl)cc3)C2c2cccc(Br)c2)no1` (stereo not drawn), for which the inhibition was 6.56% (inactive). The same measure for `CC(=O)NC(=S)Nc1ccc(NC(=S)NC(=O)c2ccc([N+](=O)[O-])cc2)cc1`: 5.88% (inactive).

In the case of `Cc1ccc(S(=O)(=O)N=C2C=C(Sc3ncn[nH]3)C(=O)c3ccccc32)cc1`, the inhibition is 63.7% (active). With `CN(CC(=O)Nc1ccc(F)cc1)C(=O)c1ccc(-c2ccc(Cl)cc2)o1`, the inhibition is -0.892% (inactive). Consider `Cc1cc(Nc2ccc(N3CCOCC3)cc2)c2cccc(C)c2n1`, for which the inhibition was 9.4% (inactive). In the case of `COC1(C2=NCCN2)COc2ccccc2O1` (stereo not drawn), the inhibition is 22.9% (active).

For `O=c1c(=Cc2ccco2)sc2nc(-c3ccccc3Br)nn12`, the inhibition was 4.51% (inactive).

In the case of `Cc1cc([N+](=O)[O-])cc(C=Nn2c(C)nc3ccccc3c2=O)c1O`, the inhibition is 12.9% (inactive). Regarding `COc1ccc(C(C)=NNc2ccc(C(=O)O)cc2)cc1OC`, the inhibition is 12.1% (inactive).

Consider `COC(=O)Cc1cc(=O)[nH]c(N=C(N)Nc2ccc(C)cc2C)n1`, for which the inhibition was -0.633% (inactive).

As for `COc1ccc(CCNC(=O)CSc2nc(C)nc3c2oc2ccccc23)cc1OC`, the inhibition is 1.13% (inactive). The same measure for `CNC(=O)C(C#N)=c1sc(=CC(=O)OC)c(=O)n1-c1ccccc1`: 3.97% (inactive).

For `O=C(O)c1cc(C(=O)O)cc(-c2ccc(C=c3sc4nc5ccccc5n4c3=O)o2)c1`, the inhibition is 22.2% (active). As for `O=C1NNC(c2ccccc2)=N/C1=C\c1ccc(Cl)cc1`, the inhibition is 21.1% (active). On to `N#C/C(=C/c1ccc(N2CCOCC2)o1)C(=O)N1CCOCC1`, for which the inhibition was 33.4% (active). Consider `COC(=O)NN=C(C)c1cccs1`, for which the inhibition was 2.45% (inactive).

For `Cc1cc(=O)n2nc(N3CCCC(C(=O)NCCC4=CCCCC4)C3)sc2n1` (stereo not drawn), the inhibition is 4.22% (inactive). As to `CCOC(=O)c1c(N=CC2=C(O)CC(C)(C)CC2=O)sc(C)c1C`, the inhibition is -1.87% (inactive). For the compound `CCN1C(=O)CSC1=NS(=O)(=O)c1ccc(Cl)cc1`, the inhibition was -0.232% (inactive). Consider `CC(=NNc1ccccc1C(=O)O)c1cccs1`, for which the inhibition is 10.1% (inactive). Consider `S=c1[nH]nc(-c2ccccc2)n1N=Cc1ccc(-c2ccccc2Cl)o1`, for which the inhibition was 5.56% (inactive). The same measure for `O=C(O)c1ccc2c(c1)C(=O)N(c1ccc(/C=C/C(=O)c3ccccc3)cc1)C2=O`: 8.59% (inactive).

Take `CCOc1ccccc1C=c1sc2nc(-c3ccco3)nn2c1=O`: the inhibition is 3.89% (inactive).

For `CC(C)N(C(=O)CSc1nc(COc2ccccc2)nc2ccccc12)C(C)C`, the inhibition was 2.03% (inactive). Take `O=C(/C=C/c1ccc(N2CCOCC2)cc1)c1ccccc1`: the inhibition is -0.318% (inactive). On to `CC(=N/N=C1/NC(=O)C(CC(=O)NCc2ccccc2)S1)C(C)C` (stereo not drawn), for which the inhibition was 3.63% (inactive). As for `CC(CC(=O)Nc1cc(C)ccn1)=NNC(=O)c1cccc(C)c1O`, the inhibition was -6.85% (inactive). Next, `c1coc(-c2nc3nc4ccccc4n3nc2-c2ccco2)c1`: 25.1% (active); `O=C(CN1CCN(C(=O)c2ccco2)CC1)Nc1ccc2c(c1)OCO2`: 1.43% (inactive). Turning to `COCCN1C=C2C(=O)C(C)(OC(=O)C3CCCC3)C(=O)C=C2C=C1c1ccsc1` (stereo not drawn), the inhibition was 46.2% (active).

For `CC(C)(C)OC(=O)CNC(=O)c1[nH]cnc1C(=O)N[C@@H](Cc1ccccc1)C(=O)OCc1ccccc1`, the inhibition is 0.224% (inactive).

`COc1ccc(CC(=O)Nc2cccc(C(C)=NNC(=O)c3cccc([N+](=O)[O-])c3)c2)cc1`: the inhibition was 2.24% (inactive). The same measure for `CCC(=O)Nc1ccc(C(=O)N2CCN(C(=O)c3ccco3)CC2)cc1`: 31.4% (active); for `Clc1ccc(-c2csc(NN=Cc3cccnc3)n2)cc1`: 7.34% (inactive).

For the compound `O=C(CN1C(=O)c2ccccc2S1(=O)=O)NC1CCCCC1`, the inhibition was 0.614% (inactive). Regarding `CC(=O)OC[C@H]1O[C@@H](ON=C[C@@H](C)[C@H](OCc2ccccc2)C(C)C)[C@H](OC(C)=O)[C@@H](OC(C)=O)[C@@H]1OC(C)=O`, the inhibition was 1.03% (inactive). Regarding `Cc1nn(C)c(C(=O)NN=Cc2cccnc2)c1Cl`, the inhibition is 1.1% (inactive). In the case of `Oc1ccc(C=NNc2cccc3cccnc23)c(O)c1`, the inhibition is 1.33% (inactive). Consider `CC(C)(C)n1c(=O)[nH]c2c(c1=O)CCC2`, for which the inhibition was -4.38% (inactive). For the compound `CCOC(=O)c1cccc(NC(=O)c2ccc(F)cc2F)c1`, the inhibition is 24.8% (active).

Take `CC1(OC(=O)CCc2ccccc2)C(=O)C=C2C=C(c3ccc(C#N)cc3)N(CCc3ccccn3)C=C2C1=O` (stereo not drawn): the inhibition is 0.0366% (inactive).

`Cc1cccc(C(=O)ON=C(c2ccccc2)c2ccncc2)c1`: the inhibition is 3.58% (inactive). Next, `CC(CC(=O)NCCc1ccccc1)=NNC(=O)COc1ccc(Br)cc1`: 3.08% (inactive); `N#C/C(=C\c1ccc(N2CCOCC2)o1)C(=O)N1CCOCC1`: 15.4% (inactive). As for `Cc1nn(Cc2ccc(Cl)cc2Cl)c(Cl)c1C=NNC(=O)CNc1cccc(C(F)(F)F)c1`, the inhibition is 5.09% (inactive). Regarding `CC1CCCN(C(=O)c2ccc3c(c2)C(=O)N(CCC2=CCCCC2)C3=O)C1` (stereo not drawn), the inhibition was 39.5% (active). With `Cc1ccc2nc(C(Cl)(Cl)Cl)nc(NN=Cc3ccc([N+](=O)[O-])cc3)c2c1`, the inhibition is -0.00251% (inactive).

The inhibition is the change of the read-out against control, counted positive when it falls.

Values taken from PubChem BioAssay AID588478 (ICCB-Longwood Screening Facility, Harvard Medical School, 2011).
